The text below walks through data of article PMC3387347 (Investigational new drugs, 2012).

The nature of data set [1]: In vivo cassette dosing pharmacokinetic study in normal mice. Also noted: species or system mouse. As to conditions: for AUCb: normal brain; for Kp / clearance / Vd: male, ICR, mouse, 5 mg/kg, normal mice; for Kp: brain, intravenous, Pb (brain partition coefficient, AUCb/AUCp); for clearance / Vd: plasma, iv; for clearance: CL (total systemic clearance); for Vd: Vd (apparent volume of distribution). In short, it runs like this:
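Adult male ICR mice each received a compound mixture in NMP:PEG300:water (1:4:5 by volume) as an IV bolus into a lateral tail vein. The dose was about 5 mg/kg per compound, with one compound at 1.67 mg/kg. Plasma and brain were collected at various times, stored at −80°C and quantified by LC/MS/MS. AUCb was derived by noncompartmental analysis.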

The next data set deals with Pgp. As to conditions: cited from earlier work.
The conditions of data set [2]: mice; cited from earlier work.
[3] abbreviates: cassette B, IV approximately 5 mg/kg.
The mark [4] stands for this setting: cassette C, IV approximately 5 mg/kg.

Each structure is given as a SMILES string.

As usually defined, the clearance is the volume of plasma or blood freed of the substance per unit of time. The low end stands for a low capacity for elimination, the high end for a high capacity for elimination.

For the compound `COc1cc2ncnc(Nc3ccc(F)c(Cl)c3)c2cc1OCCCN1CCOCC1` [Gefitinib], the AUCb in data set [1] (cassette A, IV approximately 5 mg/kg (ON271320 1.67 mg/kg)) turned out to be 1968.6 ng·h/g. In data set [1] (setting [3]), the AUCb is 2685.2 ng·h/g, the Kp turned out to be 2.5, the clearance was 71.7 mL/min/kg and the Vd was 9.9 L/kg. Also, in data set [1] (setting [4]), the AUCb came to 3491.2 ng·h/g, the Kp was 1.9, the clearance was 43.3 mL/min/kg and the Vd came to 8.9 L/kg. For the same compound, in the data set with Pgp, the “concentration reported to inhibit Pgp” value is 100 µM. Besides, the “bound to plasma proteins” value in data set [2] was 95%.
